Compound activity from PubChem BioAssay.
This is a sample that favours compounds with a hit; in the whole collection about 3.7% have one here.
TAAR1 antag: human TAAR1 antagonism; Q96RJ0; CHO RD-HGA16 TAAR1, Fluo-8 calcium fluorescence, antagonist; inhibition, % at 3 µM; hit rate 1.5% among 360,000; AID 624466;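 active = inhibition above a per-plate cutoff, the mean inhibition of test compounds on that plate plus 3 SD, cut at about 49% in these data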;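 note: 0% = DMSO plus EC80 beta-PEA response and 100% = DMSO alone without agonist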
Target sequence (Q96RJ0 whole entry, looked up): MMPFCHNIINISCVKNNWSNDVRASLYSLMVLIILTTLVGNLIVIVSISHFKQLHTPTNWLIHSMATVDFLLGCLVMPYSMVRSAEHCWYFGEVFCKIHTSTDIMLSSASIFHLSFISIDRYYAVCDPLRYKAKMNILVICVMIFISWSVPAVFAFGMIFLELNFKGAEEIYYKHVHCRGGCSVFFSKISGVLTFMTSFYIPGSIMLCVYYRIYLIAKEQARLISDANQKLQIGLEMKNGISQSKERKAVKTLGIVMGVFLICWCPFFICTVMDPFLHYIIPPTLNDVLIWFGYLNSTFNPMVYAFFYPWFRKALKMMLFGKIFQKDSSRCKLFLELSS
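System: CHO RD-HGA16 cells bearing hTAAR1. Reagent: EC80 β-phenethylamine stimulus. Schedule: seeding 17-24 h prior, 75-min 37 °C, 30-min RT dye loading. Signal: Fluo-8 intracellular calcium dye fluorescence, real-time kinetic reads. Read-out: % inhibition from peak post-agonist over basal fluorescence ratio. Benchmarks: vehicle wells and EC80 agonist wells. Replicates: n of 1.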
rCAG RNA binder: molecules binding r(CAG) RNA repeats; r(CAG) RNA repeat, TO-PRO-1 dye displacement fluorescence; inhibition, % at 3 µM; hit rate 1.3% among 370,000;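 active = inhibition above the plate cutoff, the mean of all test compounds on that plate plus 3 SD, cut at about 35% in these data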;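 note: 0% = DMSO alone and 100% = 100 µM mitoxantrone as full dye displacement; higher means more dye released from RNA so lower well fluorescence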
TAAR1 ag: human TAAR1 agonism; Q96RJ0; CHO RD-HGA16 TAAR1, Fluo-8 calcium fluorescence; vehicle wells 0%, saturating PEA agonist 100%; activation, % at 3 µM; hit rate 0.99% among 360,000; AID 624467;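 active = activation above the mean activation of all test compounds in the run plus 3 SD, cut at about 38% in these data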
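Test system: RD-HGA16 (CHO) cells co-expressing Gα16 and hTAAR1 | Doses: Single dose, 3 µM | Schedule: 17-24 h seeding, 75 min 37 °C dye, 30 min RT | Evaluation: % activation from peak over basal fluorescence ratio, DMSO-to-PEA scaled | Technique: Kinetic Fluo-8 calcium fluorescence | Benchmarks: Low control DMSO, high control PEA (EC100)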
core dimer inh: HCV core protein dimerization inhibition; TR-FRET GST/Flag-core106 dimerization, 1536-well; inhibition, % at 5 µM; hit rate 0.33% among 300,000; AID 1899;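 active = inhibition above the mean of all tested compounds plus 3 SD, set per screening campaign, cut at about 45% in these data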
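Test system: GST/Flag-tagged HCV core106 proteins; Medium: KF-containing HEPES buffer, pH 7.45, DTT, CHAPS, BSA; Times: compound-protein-antibody incubation 4 h at 22.5 °C; Detection: TR-FRET 671 and 617 nm emission; Benchmarks: wells lacking GST-core106 and wells with excess unlabelled core106.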
NS3 helicase inh: HCV NS3 helicase inhibition; inhibition, % at 10.9 µM; NS3 helicase DNA unwinding, Cy5 molecular beacon fluorescence; hit rate 0.56% among 290,000; AID 1800;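 active = inhibition above the mean of all tested compounds plus 3 SD, set per campaign, cut at about 35% in these data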;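 note: 0% = DMSO wells and 100% = thioflavine S control wells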
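Test system: hepatitis C virus NS3 helicase domain fragment enzyme. Also added: annealed dual-labelled DNA beacon duplex, ATP-started. Timing: 60 min unwinding reaction at 25 °C after ATP addition. Technique: Cy5 fluorescence. Measure: % inhibition of unwinding.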
* marks the source's active call; other numbers are inactive results; x = not tested or not shown.

SMILES | TAAR1 antag | rCAG RNA binder | TAAR1 ag | core dimer inh | NS3 helicase inh
Cc1ccc(C(=O)OCC(=O)N(CCc2ccccc2)Cc2ccccc2)cc1S(=O)(=O)N1CCOCC1 | 50* | 4 | 4 | 7 | x
O=C(Cc1ccc(Br)cc1)Nc1ccc(S(=O)(=O)N2CCCC2)cc1 | 6 | 6 | 38* | 9 | -15
CCOc1cccc(-c2c(C(=O)N/N=C/c3ccc(C)s3)nnn2-c2nonc2N)c1 | -13 | 11 | 53* | 11 | -6
COc1ccc(CCNS(=O)(=O)c2c(C)n[nH]c2C)cc1 | x | 1 | x | x | x
Cc1ccc(C(=O)N2CCCCC2)cc1NC1=C(Cl)C(=O)N(Cc2ccccc2)C1=O | 50* | 2 | 4 | x | x
CCCCC[C@@H](/C=C/C1C(=O)C=C[C@H]1C/C=C\CCCC(=O)OC)OC(C)=O (stereo partly drawn) | 50* | 2 | 4 | x | x
Cc1ccc(Nc2nc(=O)c3cc([N+](=O)[O-])ccc3s2)cc1 | -18 | 5 | 14 | 48* | 4
CCc1cc(=O)[nH]c(-n2[nH]c(-c3ccccc3)cc2=O)n1 | 4 | 17 | 9 | -2 | 6
c1ccc(OCc2nn3c(-c4n[nH]c5c4CCC5)nnc3s2)cc1 | -7 | 12 | 1 | 47* | x
O=C(CCS(=O)(=O)c1cc2c(cc1Br)CCN2C(=O)C1CC1)N1CCN(c2ccccn2)CC1 | x | 5 | x | x | x
CN1C(=O)CSc2ccc(NC(=O)N3CCN(c4ccccn4)CC3)cc21 | 7 | 1 | 6 | 13 | -5
COc1ccc(C(=O)CSc2nc(C)cc(C)n2)cc1C | -4 | -5 | 4 | 5 | -8
CC1=NN(c2ccccc2)C(=O)/C1=C/C=C/c1ccccc1 | 18 | 5 | -2 | 12 | 9
Nc1nc(CN2CCCCCC2)nc(Nc2ccccc2)n1 | -17 | 4 | 6 | 6 | -17
CC1=CC(=O)N(c2cccc3c(N4C(=O)C=C(C)C4=O)cccc23)C1=O | -25 | 36* | 1 | x | x
Cc1cc(C)nc(NS(=O)(=O)c2ccc(N=Cc3c(C)[nH]n(-c4ccccc4)c3=O)cc2)n1 | 8 | 14 | -1 | -11 | 0
N#Cc1ccccc1CSc1nc2ccc(NC(=O)c3ccccc3C(=O)O)cc2s1 | 24 | 9 | 1 | 47* | -5
CCOC(=O)c1c(N)sc2c1CCC(CC)C2 (stereo not drawn) | 3 | 5 | -5 | 2 | 4
COc1ccccc1Nc1ccc2c(O)cc(S(=O)(=O)O)cc2c1 | -34 | 74* | 2 | x | x
Cc1cc(C(=O)Nc2ccc(F)cc2)n(-c2ccccc2)n1 | x | 3 | x | x | x
COc1ccc(-c2cc(C(=O)NNC(=O)c3csc(N4CCOCC4)n3)c3ccccc3n2)cc1OC | 58* | 14 | 14 | 2 | x
CCOC(=O)N1CCN(C(=O)c2cc(-c3ccc(OCC)cc3)nc3ccccc23)CC1 | 35 | -1 | 28 | 3 | -11
O=C(COc1ccc(Cl)cc1)Nc1nc(-c2ccc(S(=O)(=O)N3CCOCC3)cc2)cs1 | 62* | 9 | 17 | -3 | 1
Cc1ccc(C(=O)NC2CCCCN(C(C)C)C2=O)cc1 (stereo not drawn) | x | -2 | x | x | x
COc1cc(C#Cc2c(-c3cncn3C)n(C)c3ccc(-c4ccc(CN5CCOCC5)cc4)cc23)cc(OC)c1 | 56* | 9 | 3 | x | x
SMILES | TAAR1 antag | rCAG RNA binder | TAAR1 ag | core dimer inh | NS3 helicase inh
C=CC[C@@H](CC(=O)N(CCO)Cc1ccccc1)C(=O)N[C@@H](COC(=O)[C@@H](CC=C)CC(=O)OC(C)(C)C)Cc1c[nH]c2ccccc12 | 55* | 1 | 14 | x | x
C=CCN1[C@@H](CC(C)C)COc2cccc(N3CCCC3)c2S1(=O)=O | x | 1 | x | x | x
CC(C)n1c(SCC(=O)Nc2nc3c(s2)CCCC3)nc2c1c(=O)n(C)c(=O)n2C | 56* | -2 | 25 | 2 | 7
NC(Cc1ccccc1)c1csc(Nc2ccc(C(F)(F)F)cn2)n1 (stereo not drawn) | 20 | 13 | 41* | x | x
CCC(=O)c1ccc(OCC(O)CNC(C)c2ccccc2)cc1 (stereo not drawn) | -2 | -1 | 4 | -2 | -5
COc1ccc(OC)c(-c2csc(NC(=O)Cn3[nH]c(=O)c4ccccc4c3=O)n2)c1 | 54* | 12 | 4 | 16 | 5
CCOC(=O)[C@]12CCCCC/C=C\1N(Cc1ccc(OC)cc1)C(=O)[C@H]2CC(=O)N1CCN(C(=O)c2ccco2)CC1 | x | 7 | x | x | x
O=C(c1ccco1)N1CCN(C(c2ccccc2Cl)c2nnnn2Cc2cccs2)CC1 (stereo not drawn) | 59* | -1 | 27 | 1 | -9
O=S(=O)(O)c1cc(O)c2ccc(Nc3ccccc3)cc2c1 | -2 | 65* | 2 | x | x
Cc1ccccc1CN1CCCCC(NC(=O)c2cccc([N+](=O)[O-])c2)C1=O (stereo not drawn) | x | 0 | x | x | x
CSC1=C(C#N)C(c2ccccc2Cl)C(C(=O)c2cccs2)C(O)(C(F)(F)F)N1 (stereo not drawn) | 51* | 1 | 8 | 1 | 0
COc1ccc(NC(=S)NNS(=O)(=O)c2ccc3ccccc3c2)c(OC)c1 | 0 | 14 | 5 | -1 | -17
CC(=O)Nc1ccc(C(=O)OCC(=O)N(c2ccccc2)C2CCCCC2)cc1 | 50* | 1 | 12 | x | x
O=C(CN1C(=O)c2ccccc2C1=O)Nc1sc2c(c1C(=O)NCc1ccco1)CCCC2 | 6 | 10 | 2 | 64* | 12
CCN(Cc1cn(Cc2ccccc2)nn1)S(=O)(=O)c1ccccc1Br | x | -1 | x | x | x
Cc1cccc(C(=O)NC(=S)NNC(=O)c2cccs2)c1 | 61* | 5 | 129* | -3 | 0
Cc1cc(CNC(=O)COc2ccccc2)c2ccccc2n1 | -12 | -4 | 2 | x | -14
CSc1nnc(N2C(=O)C(O)=C(C(=O)c3ccco3)C2c2ccccc2F)s1 (stereo not drawn) | -34 | 7 | -2 | -7 | 23
